In ChEMBL document CHEMBL1135142, “Synthesis and in vitro evaluation of N,N'-diphenyl and N-naphthyl-N'-phenylguanidines as N-methyl-D-aspartate receptor ion-channel ligands” (Bioorg Med Chem Lett, 2002):
pKi: −log10 of the molar value.

Assays:
[1] = Partition coefficient (logP); format: physicochemical; conditions: octanol/water
In short: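 Lipophilicity (log P) estimated by HPLC analysis.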

Glutamate NMDA receptor = test: In vitro binding to N-methyl-D-aspartate glutamate receptor using [3H]MK-801 (1 nM) and rat brain membrane suspensions
In short: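 Test compounds displaced the radioligand, and IC₅₀ values were read from displacement curves. Ki was calculated from IC₅₀ by the Cheng–Prusoff method. Values are means of at least three experiments, with standard deviation.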

SMILES | logP [1] | pKi (Glutamate NMDA receptor)
CN(C(=N)Nc1cccc2ccccc12)c1cccc(F)c1 | 2.31 | 6.08
COc1cccc(N(C)C(=N)Nc2cccc3ccccc23)c1 | 2.26 | 7.36
CSc1cccc(N(C)C(=N)Nc2cc(SC)ccc2Cl)c1 [CNS-5161] | 2.68 | 8.73
CSc1ccc(Cl)c(NC(=N)N(C)c2cccc(I)c2)c1 | 2.91 | 8.46
CN(C(=N)Nc1cccc2ccccc12)c1cccc(I)c1 | 2.94 | 8.33

Continued, values first:

logP [1] | pKi (Glutamate NMDA receptor) | SMILES
2.34 | – | CSc1ccc(Cl)c(NC(=N)N(C)c2cccc(F)c2)c1
3.12 | 7.85 | CSc1ccc(Cl)c(NC(=N)N(C)c2cc(C)cc(C)c2)c1
3 | 8.20 | CCc1cccc(N(C)C(=N)Nc2cc(SC)ccc2Cl)c1
2.34 | 8.28 | COc1cccc(N(C)C(=N)Nc2cc(SC)ccc2Cl)c1
2.94 | 7.66 | Cc1cc(C)cc(N(C)C(=N)Nc2cccc3ccccc23)c1
